Source: ChEMBL document CHEMBL1123702, “Functionalized DL-amino acid derivatives. Potent new agents for the treatment of epilepsy” (J Med Chem, 1987)
Non-standard residues stand in square brackets, D forms with d. Residues, ends and D or L forms follow the SMILES beside them. ξ: configuration not given here. *: point of attachment. NHBn = c1ccc(CN*)cc1; ξA = CC(N)C(=O)O

What was measured:
[1] = species: Mus musculus; test: Anticonvulsant against maximal electroshock induced convulsions after 30 min.; assay type: functional
How it was run: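 Male Carworth Farms No. 1 mice, test agent given ip at 30, 100 and 300 mg/kg (one agent also at 600 mg/kg); read at 0.5 h. Electroshock via electrodes, with a drop of 0.9% saline in the eye first. Protection is abolition of the hind-limb tonic extension. One mouse per dose. Scored 0–4 by the lowest dose with noticeable activity.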

[2] = system: Mus musculus; test: Anticonvulsant against s.c. Metrazol-induced convulsions after 30 min.; assay type: functional
How it was run: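 Mice (male Carworth Farms No. 1) got ip doses of 30, 100 or 300 mg/kg (600 mg/kg for one agent), checked at 0.5 h. Pentylenetetrazole 85 mg/kg as a 0.5% solution was injected sc in the posterior midline, then the animal was watched for 30 min. Protection means no threshold seizure (clonic spasms lasting ≥5 s). Single animals per dose; scored 0–4 by dose level.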

[3] = species: Mus musculus; test: Anticonvulsant activity was determined by rotarod toxicity test (neurologic toxicity) at an interval of 0.5 h; assay type: organism-based; settings: in vivo
How it was run: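 Phase I screen in male Carworth Farms No. 1 mice, ip at 30, 100 and 300 mg/kg, read at 0.5 h. Four mice per dose on a 1-in. knurled rod at 6 rpm; neurotoxicity is failure to remain on it for 1 min. Scored 0–4: 0 = none at 600 mg/kg, then 1–4 = activity at 600, 300, 100 or 30 mg/kg.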

[4] = species: Mus musculus; test: Anticonvulsant activity was determined by maximum-induced convulsions electroshock seizure test (Phase IV Pharmacological Evaluation); assay type: functional
[5] = Neurologic toxicity activity was determined by rotarod toxicity test (Phase II Pharmacological Evaluation); assay type: organism-based; settings: mouse, in vivo
[6] = Neurologic toxicity activity was determined by rotarod toxicity test (Phase IV Pharmacological Evaluation); assay type: organism-based; settings: mouse, in vivo
[7] = species: Mus musculus; test: Anticonvulsant activity was determined by maximum-induced convulsions electroshock seizure test (Phase II Pharmacological Evaluation); assay type: functional
[8] = Protectivity index is the ratio of TD50 /MES ED50 from Phase-IV evaluation; assay type: functional
How it was run: (§1)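 MES protection: hind-limb tonic extension abolished. sc Met: pentylenetetrazole 85 mg/kg as 0.5% solution sc, 30 min observation; protection: no threshold clonic seizure of 5 s or more. Toxicity: failing to stay 1 min on a 6 rpm rod. PI = TD50/MES ED50.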

[9] = Protectivity index is the ratio of TD50 /MES ED50 from Phase-II evaluation; assay type: functional
How it was run: (§2)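 MES protection: hind-limb tonic extension abolished; saline drop in eye before electrodes. sc Met: pentylenetetrazole 85 mg/kg as 0.5% solution sc in posterior midline, 30 min observation; protection: no clonic spasm episode of at least 5 s. Rotarod toxicity: falling off a 1-in. rod at 6 rpm within 1 min. PI = TD50/MES ED50.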

[10] = system: Mus musculus; test: Anticonvulsant activity was determined by subcutaneous Metrazol-induced convulsions seizure test (Phase II Pharmacological Evaluation); assay type: functional; settings: sc; how it was run: as §2
[11] = system: Mus musculus; test: Anticonvulsant activity was determined by subcutaneous picrotoxin test (CD97=3.15 mg/kg) (Phase V Pharmacological Evaluation); assay type: functional; settings: sc
[12] = system: Mus musculus; test: Anticonvulsant activity was determined by subcutaneous bicuculline test (CD97=2.70 mg/kg) (Phase V Pharmacological Evaluation); assay type: functional; settings: sc
[13] = system: Mus musculus; test: Anticonvulsant activity was determined by subcutaneous Metrazol-induced convulsions seizure test (Phase IV Pharmacological Evaluation); assay type: functional; settings: sc; how it was run: as §1
[14] = system: Mus musculus; test: Anticonvulsant activity was determined by subcutaneous Metrazol-induced convulsions (sc MET)(Phase V Pharmacological Evaluation); assay type: functional
How it was run: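 Mice, normally eight per dose; Metrazol 85 mg/kg (CD97) as 0.5% solution sc in posterior midline. Animals isolated and observed 30 min; protection: no threshold seizure (a clonic spasm episode of at least 5 s).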

[15] = system: Mus musculus; test: Anticonvulsant activity was determined by subcutaneous pentylenetetrazole seizure test (Phase IV Pharmacological Evaluation); assay type: functional; settings: sc; how it was run: as §1
[16] = species: Mus musculus; test: Anticonvulsant activity was determined by maximum-induced convulsions electroshock seizure test (Phase III Pharmacological Evaluation); assay type: functional

SMILES	MES [1]	MET [2]	Toxicity [3]	further results
CC(=O)NC(Cc1ccccc1)C(=O)NCc1ccccc1 (stereo unspecified)	0	0	0	
CC(=O)NCCC(=O)NCc1ccccc1	0	0	0	
CC(=O)NCC(=O)NCc1ccccc1	2	0	2	
CC(=O)NC(C(=O)NCc1ccccc1)c1ccccc1 (stereo unspecified)	4	0	2	ED50 [4]: 46.7 mg/kg; TD50 [5]: 96.9 mg/kg; TD50 [6]: 241 mg/kg; ED50 [7]: 20.3 mg/kg; Protective Index [8]: 5.17; Protective Index [9]: 4.77
CC(=O)NC(C)C(=O)NCc1cccc(F)c1 (stereo unspecified)	3	0	0	ED50 [7]: 77.4 mg/kg; ED50 [10]: 142 mg/kg; Protective Index [9]: > 6.46
CC(=O)NCC(=O)NC(C)C(=O)NCc1ccccc1 (stereo unspecified) (Ac-Gly-[ξA]-NHBn)	0	0	0	
COc1cccc(CNC(=O)C(C)NC(C)=O)c1 (stereo unspecified)	2	0	0	
CC(C)C(=O)NC(C)C(=O)NCc1ccccc1 (stereo unspecified)	0	0	0	
CC(=O)NC(C)C(=O)NCC(=O)NCc1ccccc1 (stereo unspecified) (Ac-[ξA]-Gly-NHBn)	0	0	0	
CC(=O)NC(C)C(=O)NC(c1ccccc1)c1ccccc1 (stereo unspecified)	0	0	0	
CSCCC(NC(C)=O)C(=O)NCc1ccccc1 (stereo unspecified)	2	0	0	
CNC(=O)C(C)NC(C)=O (stereo unspecified)	0	0	0	
CC(NC(=O)C(C)(C)C)C(=O)NCc1ccccc1 (stereo unspecified)	2	2	0	
CC(=O)NCC(C)C(=O)NCc1ccccc1 (stereo unspecified)	2	0	0	
CCC1(C)CC(=O)NC1=O (stereo unspecified) [ETHOSUXIMIDE]				TD50 [5]: 441 mg/kg; ED50 [11]: 243 mg/kg; TD50 [6]: 879 mg/kg; ED50 [12]: 459 mg/kg; ED50 [10]: 130 mg/kg; ED50 [13]: 192 mg/kg; ED50 [14]: 130 mg/kg
CC(=O)NC(C(=O)NCc1ccccc1)C(C)C (stereo unspecified)	2	0	0	
CCCC(CCC)C(=O)O [VALPROIC ACID]				ED50 [4]: 665 mg/kg; ED50 [11]: 387 mg/kg; ED50 [12]: 360 mg/kg; ED50 [7]: 272 mg/kg; ED50 [10]: 149 mg/kg; ED50 [13]: 388 mg/kg; ED50 [14]: 149 mg/kg
CC(=O)NC(C)C(=O)NCc1ccccc1 (stereo unspecified)	3	0	1	ED50 [11]: 134 mg/kg; ED50 [12]: 205 mg/kg; ED50 [7]: 76.5 mg/kg; ED50 [15]: 266 mg/kg; ED50 [16]: 123 mg/kg; Protective Index [8]: > 8.15; Protective Index [9]: 5.93
CC(=O)NC(C(=O)NCc1ccccc1)(c1ccccc1)c1ccccc1	0	0	0	
